Bioassay records: PubChem, several laboratories
Only some compounds are listed: those with a hit (about 3.8% of all), similar ones and a draw of the others.
RGS4 block: human RGS4 inhibition | 310,000 compounds, 0.45% hits | HEK293 M3R/RGS4 inducible, Fluo-4 calcium flux; active compounds read high; triggered by carbachol at its EC20 | B-score at 10 µM;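 active = B-score, a plate-corrected calcium signal, over three deviations above library mean, with baseline fluorescence within five deviations of library mean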;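 also: RGS4 expression induced by doxycycline in cells with stable M3 receptor; B-score is computed from the integrated fluorescence ratio over baseline after carbachol; higher B-score means a larger calcium signal and so more RGS4 inhibition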
Target sequence (P49798 whole entry, looked up): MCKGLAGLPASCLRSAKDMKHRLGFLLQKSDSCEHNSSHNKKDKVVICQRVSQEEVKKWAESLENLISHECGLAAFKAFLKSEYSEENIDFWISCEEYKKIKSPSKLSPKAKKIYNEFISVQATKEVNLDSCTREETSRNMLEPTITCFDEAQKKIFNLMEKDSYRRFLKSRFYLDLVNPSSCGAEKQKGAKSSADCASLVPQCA
MrgX1 allo act: human MrgX1 positive allosteric modulation, primary screen; Q96LB2; MrgX1-HEK293, Fluo-4 calcium flux, FDSS; active compounds read high; B-score at 10 µM; 310,000 compounds, 0.63% hits; AID 588675;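 active = plate-corrected calcium response at least 3 library SD above typical, normal starting fluorescence, not activating the receptor alone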;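 also: compound read alongside a low EC10 to EC30 dose of BAM8-22 agonist; peak minus trough fluorescence over baseline measured at the second addition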
Target sequence (Q96LB2 whole entry, looked up): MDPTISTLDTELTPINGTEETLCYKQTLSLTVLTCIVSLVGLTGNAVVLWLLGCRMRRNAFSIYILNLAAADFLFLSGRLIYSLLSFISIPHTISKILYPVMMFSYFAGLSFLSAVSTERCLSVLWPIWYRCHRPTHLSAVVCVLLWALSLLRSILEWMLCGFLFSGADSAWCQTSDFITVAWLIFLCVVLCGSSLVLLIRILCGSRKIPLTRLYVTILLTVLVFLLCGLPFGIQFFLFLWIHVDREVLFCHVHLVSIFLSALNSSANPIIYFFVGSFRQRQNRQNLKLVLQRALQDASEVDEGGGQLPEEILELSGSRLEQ
MrgX1 agonist: agonists of human MrgX1 receptor; Q96LB2; MrgX1-HEK293 cells, Fluo-4 calcium fluorescence, agonist mode; active compounds read high; B-score at 10 µM; 310,000 compounds, 0.44% hits; AID 588627;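 active = calcium response B-score plate-corrected fluorescence ratio at least 3 library SD, with starting fluorescence B-score inside 5 SD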
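Material: MrgX1-expressing HEK293 cells / Dosing: compound as first of three additions / Incubation: overnight seeding, then 1 h dark dye loading / Signal: Fluo-4 NW calcium fluorescence / Evaluation: B-scored fluorescence response ratio / Benchmarks: positive and negative control wells on each plate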
RGS4 act: RGS4 potentiation or activation; HEK293 M3R/inducible RGS4, carbachol calcium flux Fluo4; active compounds read low; B-score at 10 µM; 310,000 compounds, 0.92% hits; AID 463111;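 active = B-score of the integrated calcium signal more than 4 SD below the library mean, with starting fluorescence not abnormally high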;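 also: negative B-score means reduced calcium response which marks RGS4 activation or potentiation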
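System – HEK293 FlpIn-TREx cells, stable M3R, doxycycline-inducible RGS4 · Reagent – ECmax carbachol challenge · Times – compound preincubation 20 min at room temperature before agonist · Technique – Fluo4 fluorescence kinetic imaging of calcium · Measure – B score of integrated Fluo4 ratio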
MrgX1 antagonist: human MrgX1 receptor antagonism, primary screen | Q96LB2 | 310,000 compounds, 1.3% hits | AID 588676 | B-score at 10 µM | MRGX1-HEK293 calcium flux, Fluo-4, BAM8-22 antagonism; active compounds read low;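 active = calcium-response B-score plate-corrected more than 3 library SD below zero, starting fluorescence within 5 deviations, no agonist response on first addition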;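 also: peak minus trough fluorescence over baseline after final BAM8-22 challenge near maximal dose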
Lipid droplet: modulators of hepatic lipid droplet formation; AML12 mouse hepatocytes, oleate lipid droplets, BODIPY imaging; inhibition, % at 6.5 µM; 240,000 compounds, 0.4% hits;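 active = lipid droplet intensity inhibited by at least 50%, with more than 500 cells counted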
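Technique: fluorescence imaging, 20x objective, two fields per well / Assay system: AML12 hepatocytes (mouse) / Measure: % inhibition of lipid droplet signal / Doses: 6.5 µM single-point dosing / Incubation: overnight exposure / Reagent: 100 µM oleic acid challenge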
RGS4 activ val: RGS4 activation, validation assay. shares compounds with RGS4 act. HEK293 M3R/RGS4 inducible, carbachol calcium flux Fluo4. inhibition, % at 10 µM. 1,100 compounds, 89% hits;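 active = inhibition above 3 SD of the buffer control wells, cut at about 41% in these data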;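 also: signal is the integrated peak-minus-minimum Fluo4 fluorescence over baseline ratio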
M3R Ca counter: counter-screen for RGS4 activators: effect in non-induced cells; shares compounds with RGS4 act; HEK293 M3R non-induced RGS4, Fluo4 calcium flux; after carbachol challenge at its EC90; inhibition, % at 10 µM; 1,100 compounds, 82% hits; AID 602283;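 active = inhibition exceeding 3 SD of buffer-only control wells, cut at about 26% in these data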;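 also: percent drop in integrated peak-minus-baseline over baseline Fluo4 ratio after carbachol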
Starred values were filed as active, the others as inactive; i = inactive; / = not tested or not shown.

SMILES | RGS4 block | MrgX1 allo act | MrgX1 agonist | RGS4 act | MrgX1 antagonist | Lipid droplet | RGS4 activ val | M3R Ca counter
O=C(c1ccc2c(c1)OCO2)C1CCCN(Cc2ccccc2OC(F)F)C1 (configuration not stated) | i | i | i | -7.7* | i | -2 | 72* | 30*
CN1c2ccccc2C(C)(C)C12CC(c1ccc(S(=O)(=O)N3CCCCC3)cc1)=NO2 (configuration not stated) | i | i | i | i | i | -6 | / | /
Cc1cc(/C=c2/sc3nc4ccccc4n3c2=O)c(C)n1-c1ccccn1 | i | i | i | i | i | / | / | /
CC(C)C(O)(C#CCN1CCCCCC1)c1ccccc1 (configuration not stated) | i | i | i | -11* | i | -7 | 94* | 87*
Cc1ccccc1CN1C(=O)/C(=C\c2ccc(C(=O)NCCN3CCOCC3)cc2)Sc2ccccc21 | i | i | i | -12* | i | -2 | 90* | 81*
O=C(CC(Nc1ccc(F)cc1)C(=O)O)c1ccccc1 (configuration not stated) | i | i | i | i | i | 12 | / | /
COc1cc(CN2CCC(C(=O)N3CCN(c4ccccc4F)CC3)CC2)cc(OC)c1OC | i | i | i | i | i | -3 | / | /
CCOC(=O)c1c(C(C)(C)C)oc2ccc(OCC#N)cc12 | i | i | i | -8.8* | i | / | 92* | 92*
CN(C)CCNC(=O)c1cc2c(s1)-c1ccc(Cl)cc1SC2 | i | i | i | -13* | i | -1 | 94* | 93*
Cc1ccc(C)c(OCC(=O)N2CCc3ccccc3C2)c1 | i | i | i | -7.7* | i | -7 | 56* | 84*
COc1ccc(SCCC(=O)NCc2ccncc2)cc1 | i | i | i | i | i | 2 | / | /
CC[N+](C)(C)CC/C=C1/c2ccccc2Sc2ccc(Cl)cc21 | i | i | i | -12* | i | -20 | 94* | 93*
CN1CCN(C(=O)N2c3ccccc3C=Cc3ccccc32)CC1 | i | i | i | -9.7* | i | / | 94* | 69*
CCNc1nc(NCC)n2c(SCC(=O)Nc3ccccc3C(F)(F)F)nnc2n1 | i | i | i | i | i | / | / | /
COc1ccc(-c2csc3ncnc(N4CCN(S(=O)(=O)c5cccs5)CC4)c23)cc1 | i | i | i | -8.2* | i | / | 42* | 84*
CCN(CC)CCC#CC(O)(c1ccccc1)C1CCCCC1 (configuration not stated) | i | i | i | -8.6* | i | 8 | 91* | 93*
CN(CC(=O)NC1CCN(Cc2ccccc2)CC1)S(=O)(=O)c1ccc2c(c1)c(=O)n(C)c(=O)n2C | i | i | i | -9.4* | i | 10 | 76* | 47*
CC1CC(OC(=O)C(O)c2ccccc2)CC(C)(C)N1C (configuration not stated) | i | i | i | -10* | i | 3 | 77* | 38*
O=S(=O)(c1ccc(Br)cc1)c1nc(-c2ccco2)oc1NCC1CCCO1 (configuration not stated) | i | i | i | i | i | -16 | / | /
Cc1ccccc1C1c2[nH]c3ccccc3c2CCN1CCCn1cccn1 (configuration not stated) | i | i | i | -7.7* | i | 21 | 93* | 91*
Cc1ccc(N/C(=C\C(=O)c2ccccc2)C(=O)O)cc1 | i | i | i | i | i | -14 | / | /
CN(C)CCC#CC(O)(c1ccccc1)c1ccccc1 | i | i | i | -9.9* | i | 11 | 88* | 47*
CN1CCC(C2(O)c3ccccc3CCc3ccccc32)CC1 | i | i | i | -10* | i | -3 | 62* | 84*
CCOC(=O)c1ccc(N2C=C(C(=O)OC)C(c3ccc(OC)c(O)c3)C(C(=O)OC)=C2)cc1 | i | i | i | i | i | / | / | /
CCn1cc(CN2CCC(n3nccc3NC(=O)c3ccc(OC)cc3)CC2)cn1 | i | i | i | -7.7* | i | -6 | 66* | 84*
SMILES | RGS4 block | MrgX1 allo act | MrgX1 agonist | RGS4 act | MrgX1 antagonist | Lipid droplet | RGS4 activ val | M3R Ca counter
Cc1ccc(NC(=O)/C=C/C(=O)O)c(NC(=O)c2ccccc2)c1 | i | i | i | i | i | 1 | / | /
CCN(CC)c1ccc(-c2nc3cnccn3c2NC2CCCC2)cc1 | i | i | i | -7.9* | i | / | 54* | 0
CC1(C)CC(=O)C2=C(C1)OC(N)=C(C#N)C2c1cn(-c2ccccc2)nc1-c1ccccc1 (configuration not stated) | i | i | i | -11* | i | 16 | 0 | 0
O=C(O)c1ccc(CNC(=O)c2ccccc2NC(=O)c2cccc([N+](=O)[O-])c2)cc1 | i | i | i | i | i | 2 | / | /
CCOC(=O)c1cc(S(=O)(=O)NCC2CCN(Cc3cccc(C)c3)CC2)cn1C | i | i | i | i | i | -22 | / | /
Cc1ccccc1N1CCN(C2CCCN(C(=O)c3cn4cccc(C)c4n3)C2)CC1 (configuration not stated) | i | / | / | -9.7* | / | -4 | 50* | 0
Cc1nn(CCOc2ccccc2)c(=O)n1-c1ccccc1 | i | i | i | i | i | / | / | /
COc1ccc(NC(=O)Nc2nc(C)cc(C)n2)c(OC)c1 | i | i | i | i | i | -1 | / | /
O=C(Oc1ccc(OC(=O)N2CCCCC2)cc1)c1ccccc1 | i | i | i | -10* | i | -6 | 62* | 84*
O=C(CC1C(=O)NCCN1Cc1ccc(F)cc1)NCCN1CCCc2ccccc21 (configuration not stated) | i | i | i | i | i | -39 | / | /
COCCn1c(N)c(N(Cc2ccccc2)C(=O)COc2ccc(F)cc2Cl)c(=O)[nH]c1=O | i | i | i | i | i | / | / | /
COc1cc(C=C2C(=O)c3ccccc3C2=O)ccc1O | i | i | i | i | i | -2 | / | /
